ChEMBL document CHEMBL2169846, “Design and synthesis of Pictet-Spengler condensation products that exhibit oncogenic-RAS synthetic lethality and induce non-apoptotic cell death” (Bioorg Med Chem Lett, 2012)
Active and inactive are the calls of the source. The rule behind the calls is not given here.

What was measured:
[1] = Growth inhibition of human BJeH-LT cells expressing wild type RAS relative to control; assay type: functional
In short: (§1)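 Four cell lines treated for 48 h in a two-fold, 7-point dilution series. Viability by Alamar blue reading. LC50 and maximum growth-inhibitory efficacy were tabulated as ± SEM of triplicates.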

[2] = tested on: BJeH; assay: Cytotoxicity against human BJeH cells expressing wild type RAS at 30 uM after 24 hrs by trypan blue staining; assay type: functional, cell-based
[3] = Growth inhibition of human DRD cells expressing RAS G12V mutant relative to control; assay type: functional; in short: as §1
[4] = tested on: BJeLR; assay: Induction of apoptosis in human BJeLR cells expressing RAS G12V mutant assessed as caspase 3 activation after 28 hrs by Apo-One assay; assay type: functional, cell-based
In short: (§2)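 BJ-TERT and BJ-TERT/LT/ST/RAS(V12) cells given compound as a two-fold, 14-point dilution series for 28 h. Alamar blue then added for viability, and caspase 3/7 activation detected by Apo-ONE in the same wells.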

[5] = Cytotoxicity against human HT1299 cells after 48 hrs by alamar blue assay; assay type: functional; conditions: HT1299, 48 h, read-out: LC50 (the source's name)
[6] = Ratio of MEL24 LC50 to compound LC50 for human BJeLR cells expressing RAS G12V mutant; assay type: functional
[7] = tested on: BJeLR; assay: Cytotoxicity against human BJeLR cells expressing RAS G12V mutant at 30 uM at 12 hrs by trypan blue staining; assay type: functional, cell-based
In short: (§3)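 Time-course in BJ-TERT/LT/ST/RAS^V12 cells exposed for the designated times to erastin (10 µM), test compound (30 µM) or RSL3 (0.57 µM) to follow onset of death. Data representative of duplicate experiments.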

[8] = Selectivity ratio of LC50 for human BJeH cells to LC50 for human BJeLR cells expressing RAS G12V mutant; assay type: functional
In short: (§4)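 LC50 of BJ-TERT divided by LC50 of the RAS(V12)-transformed line or of DRD cells.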

[9] = Cytotoxicity against human BJeH-LT cells expressing wild type RAS; assay type: functional; conditions: read-out: LC50 (the source's name)
[10] = Cytotoxicity against human BJeLR cells expressing RAS G12V mutant after 48 hrs by alamar blue assay; assay type: functional, cell-based; conditions: read-out: LC50 (the source's name)
[11] = tested on: MCF7; assay: Cytotoxicity against human MCF7 cells at 20 ug/mL after 48 hrs by alamar blue assay; assay type: functional, cell-based
In short: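 Each cell line exposed for 48 h to a 2-fold, 12-point dilution series beginning at 20 µg/mL. Viability by Alamar blue; LC50 derived from the curves.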

[12] = Growth inhibition of human BJeLR cells expressing RAS G12V mutant relative to control; assay type: functional; in short: as §1
[13] = tested on: HT-1080; assay: Cytotoxicity against human HT1080 after 48 hrs by alamar blue assay in presence of Boc-D-fmk; assay type: functional, cell-based
In short: (§5)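 HT1080 cells given the test compound together with a rescue agent: deferoxamine 152 µM, α-tocopherol 100 µM, z-VAD-fmk 45 µM or Boc-D-fmk 50 µM. Viability read out afterwards.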

[14] = tested on: BJeLR; assay: Cytotoxicity against human BJeLR cells expressing RAS G12V mutant at 30 uM at 24 hrs by trypan blue staining; assay type: functional, cell-based; in short: as §3
[15] = tested on: E3 ubiquitin-protein ligase Mdm2 (Homo sapiens), Q00987 [C464A]; assay: Inhibition of Mdm2 C464A mutant at 20 ug/mL after 2 hrs by cell-based luciferase assay
[16] = Selectivity ratio of LC50 for human BJeH cells to LC50 for human DRD cells; assay type: functional; in short: as §4
[17] = Growth inhibition of human BJeH cells expressing wild type RAS relative to control; assay type: functional; in short: as §1
[18] = tested on: HT-1080; assay: Cytotoxicity against human HT1080 after 48 hrs by alamar blue assay in presence of alpha-tocopherol; assay type: functional, cell-based; in short: as §5
[19] = Cytotoxicity against human BJeH cells expressing wild type RAS; assay type: functional; conditions: read-out: LC50 (the source's name)
[20] = tested on: BJeLR; assay: Induction of apoptosis in human BJeLR cells expressing RAS G12V mutant assessed as caspase 7 activation after 28 hrs by Apo-One assay; assay type: functional, cell-based; in short: as §2
[21] = tested on: HT-1080; assay: Cytotoxicity against human HT1080 after 48 hrs by alamar blue assay in presence of deferoxamine; assay type: functional, cell-based; in short: as §5
[22] = tested on: BJeH; assay: Induction of reactive oxygen species production in human BJeH cells expressing wild type RAS after 18 hrs by DCF-based flow cytometric analysis; assay type: functional, cell-based
[23] = tested on: BJeLR; assay: Cytotoxicity against human BJeLR cells expressing RAS G12V mutant at high concentration after 28 hrs by alamar blue assay; assay type: functional, cell-based
In short: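 BJ-TERT/LT/ST/RAS^V12 cells treated for 28 h across a two-fold, 14-point dilution series. Viability was read by Alamar blue, and caspase 3/7 activation was detected by Apo-ONE in the same cells.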

[24] = Cytotoxicity against human BJeH cells expressing wild type RAS after 48 hrs by alamar blue assay; assay type: functional, cell-based; conditions: read-out: LC50 (the source's name)
[25] = tested on: RKO; assay: Cytotoxicity against human RKO cells after 48 hrs by alamar blue assay; assay type: functional; conditions: read-out: LC50 (the source's name)
[26] = tested on: HT-1080; assay: Cytotoxicity against human HT1080 after 48 hrs by alamar blue assay in presence of z-VAD-fmk; assay type: functional, cell-based; in short: as §5
[27] = tested on: BJeH; assay: Induction of apoptosis in human BJeH cells expressing wild type RAS assessed as caspase 3 activation after 28 hrs by Apo-One assay; assay type: functional, cell-based; in short: as §2
[28] = target: E3 ubiquitin-protein ligase Mdm2 (Homo sapiens) (UniProt Q00987); assay: Inhibition of wild type Mdm2 at 20 ug/mL after 2 hrs by cell-based luciferase assay
[29] = Cytotoxicity against human DRD cells expressing RAS G12V mutant; assay type: functional; conditions: read-out: LC50 (the source's name)
[30] = Cytotoxicity against human BJeLR cells expressing RAS G12V mutant; assay type: functional; conditions: read-out: LC50 (the source's name)
[31] = Stability of the compound in phosphate buffered saline after 24 hrs by mass spectroscopy; assay type: physicochemical; conditions: buffer
[32] = Stability of the compound assessed as GSH adduct formation after 24 hrs by mass spectroscopy; assay type: physicochemical
[33] = tested on: BJeLR; assay: Induction of reactive oxygen species production in human BJeLR cells expressing RAS G12V mutant after 18 hrs by DCF-based flow cytometric analysis; assay type: functional, cell-based
[34] = tested on: BJeH; assay: Induction of apoptosis in human BJeH cells expressing wild type RAS assessed as caspase 7 activation after 28 hrs by Apo-One assay; assay type: functional, cell-based; in short: as §2
[35] = tested on: BJeH; assay: Cytotoxicity against human BJeH cells expressing wild type RAS at 20 ug/mL after 48 hrs by alamar blue assay; assay type: functional, cell-based
[36] = tested on: U2OS; assay: Cytotoxicity against human U2OS cells at 20 ug/mL after 48 hrs by alamar blue assay; assay type: functional, cell-based
[37] = tested on: MCF7; assay: Cytotoxicity against human MCF7 cells after 48 hrs by alamar blue assay; assay type: functional; conditions: MCF7, 48 h, read-out: LC50 (the source's name)
[38] = tested on: HT-1080; assay: Cytotoxicity against human HT1080 cells after 48 hrs by alamar blue assay; assay type: functional; conditions: HT-1080, 48 h, read-out: LC50 (the source's name)
[39] = tested on: U2OS; assay: Cytotoxicity against human U2OS cells after 48 hrs by alamar blue assay; assay type: functional; conditions: read-out: LC50 (the source's name)
[40] = tested on: BJeLR; assay: Cytotoxicity against human BJeLR cells expressing RAS G12V mutant at 10 uM at 24 hrs by trypan blue staining; assay type: functional, cell-based
[41] = tested on: BJeH; assay: Cytotoxicity against human BJeH cells expressing wild type RAS at 10 uM after 24 hrs by trypan blue staining; assay type: functional, cell-based
[42] = tested on: BJeLR; assay: Induction of reactive oxygen species production in human BJeLR cells expressing RAS G12V mutant after 6 hrs by DCF-based flow cytometric analysis; assay type: functional, cell-based
[43] = tested on: BJeLR; assay: Cytotoxicity against human BJeLR cells expressing RAS G12V mutant at 10 uM at 12 hrs by trypan blue staining; assay type: functional, cell-based
[44] = tested on: BJeH; assay: Induction of reactive oxygen species production in human BJeH cells expressing wild type RAS after 6 hrs by DCF-based flow cytometric analysis; assay type: functional, cell-based
[45] = tested on: BJeLR; assay: Cytotoxicity against human BJeLR cells expressing RAS G12V mutant at 20 ug/mL after 48 hrs by alamar blue assay; assay type: functional, cell-based

E3 ubiquitin-protein ligase Mdm2 (Homo sapiens), sequence (Q00987 whole entry, looked up): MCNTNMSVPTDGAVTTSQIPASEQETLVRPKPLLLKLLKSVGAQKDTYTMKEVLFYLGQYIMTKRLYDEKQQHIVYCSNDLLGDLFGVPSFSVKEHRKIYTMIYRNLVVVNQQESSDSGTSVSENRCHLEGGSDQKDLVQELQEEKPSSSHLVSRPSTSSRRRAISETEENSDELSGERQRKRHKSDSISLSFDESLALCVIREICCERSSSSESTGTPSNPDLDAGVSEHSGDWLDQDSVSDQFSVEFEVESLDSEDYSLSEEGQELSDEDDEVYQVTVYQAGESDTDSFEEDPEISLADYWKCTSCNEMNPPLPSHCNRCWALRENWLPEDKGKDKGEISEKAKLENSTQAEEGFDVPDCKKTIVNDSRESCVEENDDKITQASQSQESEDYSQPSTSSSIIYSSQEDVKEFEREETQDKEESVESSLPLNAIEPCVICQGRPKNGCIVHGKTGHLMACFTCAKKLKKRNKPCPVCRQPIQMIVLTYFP
E3 ubiquitin-protein ligase Mdm2 (Homo sapiens), Q00987 [C464A], sequence (Q00987 whole entry C464A): as the sequence (Q00987 whole entry, looked up) above, with C464A counted along it

In the case of CCOC(=O)C1c2c(c3ccccc3n2C)CCN1C(=O)OC (stereo not given), the “growth inhibition (GI)” value [1] is reported as 8.5%, the Activity [2] is reported as “inactive” and the “growth inhibition (GI)” value [3] is reported as 67%. For the same compound, the Activity [4] was “inactive”, the CC50 [5] was 30 µM and the Ratio [6] was 4. The Activity [7] was “Active”, the Ratio [8] was 10 and the CC50 [9] was 266 µM. The CC50 [10] was 6.3 µM, the Activity [11] was “inactive” and the “growth inhibition (GI)” value [12] was 98.7%. The Activity [13] was “Active”, the Activity [14] was “Active” and the inhibition [15] was “inactive”. For the same compound, the Ratio [16] was 3, the “growth inhibition (GI)” value [17] was 22.1% and the Activity [18] was “inactive”. The CC50 [19] was 179 µM, the Activity [20] was “inactive” and the Activity [21] was “inactive”. The Activity [22] was “Active”, the Activity [23] was “Active” and the CC50 [24] was 63.2 µM. The CC50 [25] was 31.6 µM, the Activity [26] was “Active” and the Activity [27] was “inactive”. The inhibition [28] was “inactive”, the CC50 [29] was 102 µM and the CC50 [30] was 20.3 µM. The Stability [31] was “Stable”, the Stability [32] was “Stable” and the Activity [33] was “Active”. For the same compound, the Activity [34] was “inactive”.
CN1C(=O)C(C2NC=Cc3c2[nH]c2ccccc32)C(=O)N(C)C1=O (stereo not given) gave a CC50 [5] of 61.7 µM, a Ratio [6] of 2 and a CC50 [10] of 12.9 µM. For the same compound, the inhibition [15] was “inactive”, the Activity [35] was “inactive” and the CC50 [25] was 25 µM. The inhibition [28] was “inactive”, the Activity [36] was “inactive” and the CC50 [37] was 61.7 µM. For the same compound, the CC50 [38] was 16 µM.
CC(C=O)C1c2c(c3ccccc3n2C(=O)OC(C)(C)C)CCN1C(=O)OC(C)(C)C (stereo not given) showed a CC50 [5] of 46.7 µM, a CC50 [10] of 46.7 µM and a CC50 [39] of 10 µM. For the same compound, the inhibition [15] was “inactive”, the Activity [35] was “inactive” and the CC50 [25] was 7.7 µM. For the same compound, the inhibition [28] was “inactive”, the CC50 [37] was 11.4 µM and the CC50 [38] was 13.7 µM.
For CN1C(=O)C(C2NCCc3c2[nH]c2ccccc32)C(=O)N(C)C1=O (stereo not given), the Activity [4] was “Active”, the CC50 [5] was 32.8 µM and the CC50 [10] was 23.3 µM. The CC50 [39] was 29.4 µM, the inhibition [15] was “inactive” and the Activity [20] was “Active”. The CC50 [24] was 32.2 µM, the CC50 [25] was 30.9 µM and the Activity [27] was “Active”. For the same compound, the inhibition [28] was “inactive”, the CC50 [37] was 31.2 µM and the Activity [34] was “Active”. For the same compound, the CC50 [38] was 16.5 µM.
In the case of CCOc1ccccc1-n1c(C(C)N2CCN(C(=O)COc3ccc(Cl)cc3)CC2)nc2ccccc2c1=O (stereo not given), the Activity [40] is reported as “Active”, the Activity [41] is reported as “inactive” and the Activity [42] is reported as “Active”. For the same compound, the Activity [43] was “Active” and the Activity [44] was “Active”.
In the case of CCOC(=O)C(C)C1c2[nH]c3ccccc3c2CCN1C(=O)OC(C)(C)C (stereo not given), the CC50 [5] is reported as 53.7 µM, the CC50 [39] is reported as 53.7 µM and the inhibition [15] is reported as “inactive”. For the same compound, the Activity [35] was “inactive”, the CC50 [25] was 27.9 µM and the inhibition [28] was “inactive”. For the same compound, the CC50 [37] was 23.6 µM, the Activity [45] was “inactive” and the CC50 [38] was 53.7 µM.
